Test system: A549-PDL1 xenografts
Assay: In vivo pretargeting biodistribution
Parameters: species or system mice
Conditions: 1 h after [^18F]PEG12-Tz; for A549-PDL1 tumor uptake / blood uptake / lung uptake / bone uptake / brain uptake / gall bladder uptake / heart uptake / intestine uptake / kidney uptake / liver uptake / muscle uptake / spleen uptake / stomach uptake / tumor/blood / tumor/muscle: n = 3; for tumor/blood / tumor/muscle: biodistribution
Procedure, shortened: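 Male BALB/c nude mice (4–6 weeks, 13–18 g) received 5 × 10^6 A549-PDL1 and A549 cells in PBS subcutaneously behind the right armpit and were used once tumors reached 5–10 mm. Durvalumab-TCO or atezolizumab-TCO (300 μg in 150 μL PBS) was given i.v. by tail vein. After 24, 48 or 72 h, [18F]PEG12-Tz (1.85 MBq) was given i.v. Mice were killed 1 h later, and organs were weighed, γ-counted and expressed as %ID/g; n = 3. Controls: radioligand alone; blocking by co-injection of 50-fold molar excess atezolizumab plus 50 μg unlabeled tetrazine.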

“atezolizumab-TCO: atezolizumab (anti-PD-L1 antibody) modified with TCO-PEG4-NHS Ester, average 8 TCO per antibody” showed an A549-PDL1 tumor uptake (48 h after antibody-TCO 300 μg) of 1.65 ± 0.15 % ID/g, a blood uptake (48 h after antibody-TCO 300 μg) of 1.86 ± 0.15 % ID/g and a lung uptake (48 h after antibody-TCO 300 μg) of 1.65 ± 0.11 % ID/g. The “uptake in other organs such as the liver, muscles, bones, and intestines” value (48 h after atezolizumab-TCO) was under 0.96 % ID/g.

Work on “durvalumab pretargeted: pretargeting pair: durvalumab-TCO injected first, [^18F]PEG12-Tz 24-72 h later, ligated in vivo” yielded an A549-PDL1 tumor uptake (24 h after antibody-TCO 300 μg) of 2.52 ± 0.16 % ID/g, a blood uptake (24 h after antibody-TCO 300 μg) of 8.80 ± 0.50 % ID/g and a bone uptake (24 h after antibody-TCO 300 μg) of 1.16 ± 0.27 % ID/g. For the same substance, the brain uptake (24 h after antibody-TCO 300 μg) was 0.29 ± 0.07 % ID/g, the gall bladder uptake (24 h after antibody-TCO 300 μg) was 1.29 ± 0.08 % ID/g and the heart uptake (24 h after antibody-TCO 300 μg) was 2.66 ± 0.49 % ID/g. The intestine uptake (24 h after antibody-TCO 300 μg) was 0.54 ± 0.14 % ID/g, the kidney uptake (24 h after antibody-TCO 300 μg) was 3.12 ± 0.31 % ID/g and the liver uptake (24 h after antibody-TCO 300 μg) was 1.93 ± 0.59 % ID/g. It also gave a lung uptake (24 h after antibody-TCO 300 μg) of 7.06 ± 1.90 % ID/g, a muscle uptake (24 h after antibody-TCO 300 μg) of 0.72 ± 0.10 % ID/g and a spleen uptake (24 h after antibody-TCO 300 μg) of 1.27 ± 0.22 % ID/g. The stomach uptake (24 h after antibody-TCO 300 μg) was 0.50 ± 0.06 % ID/g, the A549-PDL1 tumor uptake (48 h after antibody-TCO 300 μg) was 1.91 ± 0.38 % ID/g and the blood uptake (48 h after antibody-TCO 300 μg) was 6.08 ± 1.82 % ID/g. For the same substance, the bone uptake (48 h after antibody-TCO 300 μg) was 0.98 ± 0.26 % ID/g, the brain uptake (48 h after antibody-TCO 300 μg) was 0.16 ± 0.04 % ID/g and the gall bladder uptake (48 h after antibody-TCO 300 μg) was 1.11 ± 0.35 % ID/g. The heart uptake (48 h after antibody-TCO 300 μg) was 1.57 ± 0.27 % ID/g, the intestine uptake (48 h after antibody-TCO 300 μg) was 0.40 ± 0.07 % ID/g and the kidney uptake (48 h after antibody-TCO 300 μg) was 2.68 ± 0.46 % ID/g. It also gave a liver uptake (48 h after antibody-TCO 300 μg) of 1.19 ± 0.23 % ID/g, a lung uptake (48 h after antibody-TCO 300 μg) of 3.19 ± 1.02 % ID/g and a muscle uptake (48 h after antibody-TCO 300 μg) of 0.56 ± 0.20 % ID/g. For the same substance, the spleen uptake (48 h after antibody-TCO 300 μg) was 0.48 ± 0.34 % ID/g, the stomach uptake (48 h after antibody-TCO 300 μg) was 0.33 ± 0.09 % ID/g and the A549-PDL1 tumor uptake (72 h after antibody-TCO 300 μg) was 1.60 ± 0.23 % ID/g. It also gave a blood uptake (72 h after antibody-TCO 300 μg) of 5.29 ± 0.50 % ID/g, a bone uptake (72 h after antibody-TCO 300 μg) of 0.53 ± 0.04 % ID/g and a brain uptake (72 h after antibody-TCO 300 μg) of 0.14 ± 0.01 % ID/g. It also gave a gall bladder uptake (72 h after antibody-TCO 300 μg) of 0.99 ± 0.22 % ID/g, a heart uptake (72 h after antibody-TCO 300 μg) of 1.40 ± 0.28 % ID/g and an intestine uptake (72 h after antibody-TCO 300 μg) of 0.51 ± 0.15 % ID/g. It also gave a kidney uptake (72 h after antibody-TCO 300 μg) of 2.27 ± 0.37 % ID/g, a liver uptake (72 h after antibody-TCO 300 μg) of 1.01 ± 0.16 % ID/g and a lung uptake (72 h after antibody-TCO 300 μg) of 2.01 ± 0.06 % ID/g. For the same substance, the muscle uptake (72 h after antibody-TCO 300 μg) was 0.43 ± 0.06 % ID/g, the spleen uptake (72 h after antibody-TCO 300 μg) was 0.62 ± 0.13 % ID/g and the stomach uptake (72 h after antibody-TCO 300 μg) was 0.75 ± 0.28 % ID/g. The tumor/blood (24 h after antibody-TCO 300 μg) was 0.29 ± 0.04, the tumor/muscle (24 h after antibody-TCO 300 μg) was 3.51 ± 0.75 and the tumor/blood (48 h after antibody-TCO 300 μg) was 0.31 ± 0.07. For the same substance, the tumor/muscle (48 h after antibody-TCO 300 μg) was 3.39 ± 0.46, the tumor/blood (72 h after antibody-TCO 300 μg) was 0.30 ± 0.02 and the tumor/muscle (72 h after antibody-TCO 300 μg) was 3.68 ± 0.98.

“durvalumab-TCO: durvalumab (anti-PD-L1 antibody) modified with TCO-PEG4-NHS Ester, average 12 TCO per antibody” showed an A549-PDL1 tumor uptake (24 h after antibody-TCO 300 μg) of 2.52 ± 0.16 % ID/g, a blood uptake (24 h after antibody-TCO 300 μg) of 8.80 ± 0.50 % ID/g and a lung uptake (24 h after antibody-TCO 300 μg) of 7.06 ± 1.90 % ID/g. For the same substance, the A549-PDL1 tumor uptake (48 h after antibody-TCO 300 μg) was 1.91 ± 0.38 % ID/g, the A549-PDL1 tumor uptake (72 h after antibody-TCO 300 μg) was 1.60 ± 0.23 % ID/g and the tumor/blood (24 h after antibody-TCO 300 μg) was 0.29. It also gave a tumor/muscle (24 h after antibody-TCO 300 μg) of 3.51.

— paper PMC11375721 (ACS Omega, 2024)
